Reference: ChEMBL document CHEMBL1147665, “Design, synthesis, and biological evaluation of 4-alkyliden-beta lactams: new products with promising antibiotic activity against resistant bacteria” (J Med Chem, 2006)
Values after ≈ are worked out from the molar mass of the structure shown.

Key:
Streptococcus pneumoniae = assay: Antibacterial activity against Streptococcus pneumoniae; format: functional
How it was run: (§1)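 Broth microdilution MIC per CLSI guidelines in Mueller-Hinton broth: serial 2-fold dilutions, inoculum 5 × 10⁵ CFU/mL in equal volume, 35 °C for 16-20 h. MIC = lowest concentration with no visible turbidity. Recent clinical isolates (43 total, Gram-positive and Gram-negative); values given as MIC ranges, MIC₅₀ and MIC₉₀ per species.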

[1] = test system: Staphylococcus epidermidis; assay: Antibacterial activity against Staphylococcus epidermidis; format: functional; how it was run: as §1
[2] = Viability of human TPC1 cell line at 8 uM after 21 hrs; format: cell-based; settings: TPC1 cells, read-out: Activity
How it was run: (§2)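 Human TPC1 cells seeded at 40 000/well in supplemented DMEM, grown overnight at 37 °C, 5% CO₂. Fresh medium with compound (0-128 µM, 2-fold steps), six parallel wells per concentration and controls, exposed 3, 6 or 21 h. MTT (5 mg/mL stock diluted 1:15 in medium) for 3 h, acidified 2-propanol solubilization, OD 600 nm; viability relative to control.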

Staphylococcus aureus [3] = assay: Antibacterial activity against methicillin-susceptible Staphylococcus aureus; format: functional; how it was run: as §1
[4] = Viability of human TPC1 cell line at 128 uM after 21 hrs; format: cell-based; settings: TPC1 cells, read-out: Activity; how it was run: as §2
[5] = Viability of human TPC1 cell line at 128 uM after 3 hrs; format: cell-based; settings: TPC1 cells, read-out: Activity; how it was run: as §2
Haemophilus influenzae = assay: Antibacterial activity against Haemophilus influenzae; format: functional; how it was run: as §1
Staphylococcus aureus [6] = assay: Antibacterial activity against methicillin-resistant Staphylococcus aureus; format: functional
How it was run: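 Clinical isolates (3 MRSA in a 43-strain panel). Broth microdilution per CLSI, serial 2-fold dilutions in Mueller-Hinton broth, inoculum 5 × 10⁵ CFU/mL, 35 °C for 16-20 h. MIC = lowest concentration with no visible turbidity; reported as MIC range, MIC₅₀ and MIC₉₀ across isolates.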

Enterococcus = assay: Antibacterial activity against Enterococcus spp; format: functional; how it was run: as §1
Streptococcus pyogenes = assay: Antibacterial activity against Streptococcus pyogenes; format: functional; how it was run: as §1
[7] = Viability of human TPC1 cell line at 32 uM after 21 hrs; format: cell-based; settings: TPC1 cells, read-out: Activity; how it was run: as §2

SMILES	MIC50 (Streptococcus pneumoniae)	MIC90 (Streptococcus pneumoniae)	MIC50 [1]	MIC90 [1]	viability at 21 h, 8 µM [2]	MIC50 (Staphylococcus aureus [3])	MIC90 (Staphylococcus aureus [3])	viability at 21 h, 128 µM [4]	viability at 3 h, 128 µM [5]	MIC50 (Haemophilus influenzae)	MIC90 (Haemophilus influenzae)	MIC50 (Staphylococcus aureus [6])	MIC90 (Staphylococcus aureus [6])	MIC50 (Enterococcus)	MIC90 (Enterococcus)	MIC50 (Streptococcus pyogenes)	MIC90 (Streptococcus pyogenes)	viability at 21 h, 32 µM [7]
O=C(/C=C1\NC(=O)[C@@H]1Cl)OCc1ccccc1	128 µg/mL (≈ 509 µM)	128 µg/mL (≈ 509 µM)	8 µg/mL (≈ 31.8 µM)	32 µg/mL (≈ 127 µM)	81%	8 µg/mL (≈ 31.8 µM)	16 µg/mL (≈ 63.6 µM)	23%	48%	1 µg/mL (≈ 3.97 µM)	2 µg/mL (≈ 7.95 µM)	16 µg/mL (≈ 63.6 µM)	32 µg/mL (≈ 127 µM)	16 µg/mL (≈ 63.6 µM)	16 µg/mL (≈ 63.6 µM)	32 µg/mL (≈ 127 µM)	128 µg/mL (≈ 509 µM)	
COc1cc(C(=O)O[C@H](C)[C@H]2C(=O)N/C2=C\C(=O)OCc2ccccc2)cc(OC)c1O	128 µg/mL (≈ 290 µM)	128 µg/mL (≈ 290 µM)	2 µg/mL (≈ 4.53 µM)	64 µg/mL (≈ 145 µM)		16 µg/mL (≈ 36.2 µM)	128 µg/mL (≈ 290 µM)	64%		64 µg/mL (≈ 145 µM)	128 µg/mL (≈ 290 µM)	32 µg/mL (≈ 72.5 µM)	64 µg/mL (≈ 145 µM)	128 µg/mL (≈ 290 µM)	> 128 µg/mL	128 µg/mL (≈ 290 µM)	128 µg/mL (≈ 290 µM)	81%
CO/N=C(\C(=O)N[C@@H]1C(=O)N2C(C(=O)O)=C(CSc3nc(=O)c(O)nn3C)CS[C@H]12)c1csc(N)n1 [CEFTRIAXONE]	0.12 µg/mL (≈ 0.216 µM)	2 µg/mL (≈ 3.61 µM)	8 µg/mL (≈ 14.4 µM)	32 µg/mL (≈ 57.7 µM)		2 µg/mL (≈ 3.61 µM)	2 µg/mL (≈ 3.61 µM)			< 0.06 µg/mL	0.12 µg/mL (≈ 0.216 µM)	> 128 µg/mL	> 128 µg/mL	> 128 µg/mL	> 128 µg/mL	< 0.06 µg/mL	< 0.06 µg/mL	
C[C@@H](O)[C@H]1C(=O)N2C(C(=O)O)=C(SCCNC=N)C[C@H]12 [IMIPENEM ANHYDROUS]	0.12 µg/mL (≈ 0.401 µM)	1 µg/mL (≈ 3.34 µM)	< 0.06 µg/mL	1 µg/mL (≈ 3.34 µM)		< 0.06 µg/mL	< 0.06 µg/mL			< 0.06 µg/mL	0.12 µg/mL (≈ 0.401 µM)	64 µg/mL (≈ 214 µM)	128 µg/mL (≈ 428 µM)	0.5 µg/mL (≈ 1.67 µM)	> 128 µg/mL	< 0.06 µg/mL	< 0.06 µg/mL	
C[C@@H](O)[C@H]1C(=O)N2C(C(=O)O)=C(S[C@@H]3CN[C@H](C(=O)N(C)C)C3)[C@H](C)[C@H]12 [MEROPENEM]	< 0.06 µg/mL	2 µg/mL (≈ 5.22 µM)	< 0.12 µg/mL	64 µg/mL (≈ 167 µM)		< 0.06 µg/mL	< 0.06 µg/mL			< 0.06 µg/mL	< 0.06 µg/mL	32 µg/mL (≈ 83.4 µM)	32 µg/mL (≈ 83.4 µM)	2 µg/mL (≈ 5.22 µM)	> 128 µg/mL	< 0.06 µg/mL	< 0.06 µg/mL	
